Source: ChEMBL document CHEMBL4765270, “Piperidine propionamide as a scaffold for potent sigma-1 receptor antagonists and mu opioid receptor agonists for treating neuropathic pain” (Eur J Med Chem, 2020)
Active and inactive are the calls of the source. The rule behind the calls is not given here.

Legend:
[1] = target: Sigma non-opioid intracellular receptor 1 (Cavia porcellus, UniProt Q60492); assay: Displacement of [3H]-(+)-pnetazocin from sigma1 receptor in guinea pig brain membrane incubated for 150 mins by liquid scintillation counting method; type: cell membranes
Sigma non-opioid intracellular receptor 1, sequence (Q60492 whole entry): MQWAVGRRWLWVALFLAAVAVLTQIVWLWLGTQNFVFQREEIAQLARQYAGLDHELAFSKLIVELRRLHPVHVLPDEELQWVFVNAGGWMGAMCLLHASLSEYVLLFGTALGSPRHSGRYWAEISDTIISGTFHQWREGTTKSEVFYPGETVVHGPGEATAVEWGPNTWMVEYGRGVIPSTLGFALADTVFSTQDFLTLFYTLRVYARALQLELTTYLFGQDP

[2] = system: Mus musculus; assay: Antiallodynic activity against formalin-induced nociceptive behavior in ICR mouse assessed as licking/biting time at 50 mg/kg, sc pre-treated for 30 mins followed by formalin-stimulation and measured up to 5 mins; type: functional; settings: time min <=35
Procedure, shortened: (§1)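 Male/female unspecified ICR mice (n=10 per group) given test compound s.c. or vehicle 30% PEG 400 (4 mL/kg) 30 min before intraplantar injection of 100 µL 5% formalin (1.85% formaldehyde) into right hind paw; time spent licking/biting recorded 0-5 min (phase I) and 15-45 min (phase II); antinociception % = (LT vehicle − LT drug)/LT vehicle × 100; mean ± SEM.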

[3] = target: Histamine H3 receptor (Homo sapiens) (UniProt Q9Y5N1); assay: Inhibition of histamine H3 receptor (unknown origin) at 1 uM relative to control
Histamine H3 receptor (Homo sapiens), sequence (Q9Y5N1 whole entry): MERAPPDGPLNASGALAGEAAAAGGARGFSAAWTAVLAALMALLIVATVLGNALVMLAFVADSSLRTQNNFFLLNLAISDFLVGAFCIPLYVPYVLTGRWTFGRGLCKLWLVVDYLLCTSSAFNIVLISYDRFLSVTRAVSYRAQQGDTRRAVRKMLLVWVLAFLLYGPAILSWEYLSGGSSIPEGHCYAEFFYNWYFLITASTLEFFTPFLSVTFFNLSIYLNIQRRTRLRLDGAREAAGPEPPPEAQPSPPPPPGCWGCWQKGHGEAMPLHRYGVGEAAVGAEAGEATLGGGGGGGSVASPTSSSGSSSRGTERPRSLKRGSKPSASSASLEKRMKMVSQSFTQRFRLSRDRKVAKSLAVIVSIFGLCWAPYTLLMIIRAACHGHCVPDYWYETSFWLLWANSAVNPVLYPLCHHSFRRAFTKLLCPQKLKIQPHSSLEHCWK

[4] = system: Mus musculus; assay: Antiallodynic activity against formalin-induced nociceptive behavior in ICR mouse assessed as licking/biting time at 50 mg/kg, sc pre-treated for 30 mins followed by formalin-stimulation and measured up to 15 to 30 mins; type: functional; settings: time min <=45; procedure, shortened: as §1
[5] = species: Homo sapiens; assay: Inhibition of adrenergic alpha1 receptor (unknown origin) at 1 uM relative to control
[6] = species: Homo sapiens; assay: Inhibition of sigma 2 receptor (unknown origin) at 1 uM relative to control
[7] = target: Cannabinoid receptor 1 (Homo sapiens) (UniProt P21554); assay: Inhibition of CB1 receptor (unknown origin) at 1 uM relative to control
Cannabinoid receptor 1 (Homo sapiens), sequence (P21554 whole entry): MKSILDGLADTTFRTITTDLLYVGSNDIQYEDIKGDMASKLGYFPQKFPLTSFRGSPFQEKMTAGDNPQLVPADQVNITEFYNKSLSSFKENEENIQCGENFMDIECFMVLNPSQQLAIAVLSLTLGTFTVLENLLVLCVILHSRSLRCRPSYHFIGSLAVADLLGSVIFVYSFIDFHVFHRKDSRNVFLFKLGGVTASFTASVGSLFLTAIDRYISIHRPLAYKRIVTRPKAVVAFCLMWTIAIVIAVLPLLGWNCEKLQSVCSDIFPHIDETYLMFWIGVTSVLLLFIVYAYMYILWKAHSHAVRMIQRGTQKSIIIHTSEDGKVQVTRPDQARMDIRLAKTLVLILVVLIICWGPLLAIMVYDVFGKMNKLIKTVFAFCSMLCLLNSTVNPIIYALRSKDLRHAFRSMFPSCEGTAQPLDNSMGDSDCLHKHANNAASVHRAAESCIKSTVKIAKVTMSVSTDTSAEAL

[8] = target: 5-hydroxytryptamine receptor 2A (Homo sapiens) (UniProt P28223); assay: Inhibition of 5HT2A receptor (unknown origin) at 1 uM relative to control
5-hydroxytryptamine receptor 2A (Homo sapiens), sequence (P28223 whole entry): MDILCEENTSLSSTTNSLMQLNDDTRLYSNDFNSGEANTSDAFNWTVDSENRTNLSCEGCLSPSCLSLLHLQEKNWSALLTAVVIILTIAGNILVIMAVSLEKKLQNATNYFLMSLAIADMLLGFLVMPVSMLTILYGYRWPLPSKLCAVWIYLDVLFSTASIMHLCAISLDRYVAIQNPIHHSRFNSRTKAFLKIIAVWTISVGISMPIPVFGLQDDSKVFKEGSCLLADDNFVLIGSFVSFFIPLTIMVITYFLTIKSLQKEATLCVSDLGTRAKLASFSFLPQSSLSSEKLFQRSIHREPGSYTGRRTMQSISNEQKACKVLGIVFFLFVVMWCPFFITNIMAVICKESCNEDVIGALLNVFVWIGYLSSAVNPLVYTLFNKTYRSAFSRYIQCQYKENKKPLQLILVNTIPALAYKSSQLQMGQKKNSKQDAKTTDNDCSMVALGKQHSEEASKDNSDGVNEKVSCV

[9] = Toxicity in sc dosed ICR mouse assessed as mortality after 24 hrs; type: organism-based; settings: in vivo
[10] = target: Cannabinoid receptor 2 (Homo sapiens) (UniProt P34972); assay: Inhibition of CB2 receptor (unknown origin) at 1 uM relative to control
Cannabinoid receptor 2 (Homo sapiens), sequence (P34972 whole entry): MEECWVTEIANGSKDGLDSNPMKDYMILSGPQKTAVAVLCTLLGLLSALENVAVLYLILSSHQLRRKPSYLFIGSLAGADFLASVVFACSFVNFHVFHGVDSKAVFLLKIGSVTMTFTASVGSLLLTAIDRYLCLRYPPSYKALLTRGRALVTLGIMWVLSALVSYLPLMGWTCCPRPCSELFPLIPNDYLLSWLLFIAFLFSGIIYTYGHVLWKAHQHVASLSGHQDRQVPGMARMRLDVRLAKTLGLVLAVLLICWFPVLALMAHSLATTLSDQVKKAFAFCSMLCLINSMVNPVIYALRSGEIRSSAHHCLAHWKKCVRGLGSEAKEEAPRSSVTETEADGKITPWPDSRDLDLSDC

[11] = target: T1, 5-hydroxytryptamine receptor 1A (Homo sapiens) (UniProt P08908); assay: Inhibition of 5HT1A receptor (unknown origin) at 1 uM relative to control
T1 sequence (whole entry): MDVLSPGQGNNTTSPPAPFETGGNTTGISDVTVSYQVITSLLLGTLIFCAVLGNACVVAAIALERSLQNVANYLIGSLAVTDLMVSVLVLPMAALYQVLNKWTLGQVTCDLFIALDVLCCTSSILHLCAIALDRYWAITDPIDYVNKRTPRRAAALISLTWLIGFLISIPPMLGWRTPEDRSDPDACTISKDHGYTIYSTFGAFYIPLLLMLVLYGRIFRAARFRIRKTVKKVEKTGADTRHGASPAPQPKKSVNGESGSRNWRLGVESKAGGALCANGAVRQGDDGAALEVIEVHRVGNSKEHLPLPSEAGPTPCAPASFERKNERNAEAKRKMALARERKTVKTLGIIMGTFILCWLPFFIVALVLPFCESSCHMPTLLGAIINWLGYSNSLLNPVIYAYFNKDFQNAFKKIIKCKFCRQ

[12] = species: Homo sapiens; assay: Inhibition of NMDA receptor (unknown origin) at 1 uM relative to control
[13] = target: Sodium-dependent serotonin transporter (Homo sapiens) (UniProt P31645); assay: Inhibition of 5-HT transporter (unknown origin) at 1 uM relative to control
Sodium-dependent serotonin transporter (Homo sapiens), sequence (P31645 whole entry, looked up): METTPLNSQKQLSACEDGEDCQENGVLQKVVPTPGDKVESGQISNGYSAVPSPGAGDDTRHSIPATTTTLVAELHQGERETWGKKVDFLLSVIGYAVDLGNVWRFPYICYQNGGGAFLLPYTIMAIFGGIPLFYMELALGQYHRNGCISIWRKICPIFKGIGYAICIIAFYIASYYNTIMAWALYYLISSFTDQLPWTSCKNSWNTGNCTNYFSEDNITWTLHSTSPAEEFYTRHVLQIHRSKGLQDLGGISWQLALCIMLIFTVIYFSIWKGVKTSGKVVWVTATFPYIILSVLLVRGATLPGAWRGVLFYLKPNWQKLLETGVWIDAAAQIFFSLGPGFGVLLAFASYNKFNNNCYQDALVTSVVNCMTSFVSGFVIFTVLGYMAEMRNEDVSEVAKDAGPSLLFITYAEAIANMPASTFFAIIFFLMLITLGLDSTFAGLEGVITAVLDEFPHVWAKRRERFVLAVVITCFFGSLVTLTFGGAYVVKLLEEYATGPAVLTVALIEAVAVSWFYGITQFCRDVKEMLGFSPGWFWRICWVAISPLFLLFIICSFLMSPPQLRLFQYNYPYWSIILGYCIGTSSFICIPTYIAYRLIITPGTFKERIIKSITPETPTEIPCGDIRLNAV

[14] = species: Homo sapiens; assay: Inhibition of adrenergic alpha2 receptor (unknown origin) at 1 uM relative to control
[15] = target: Sodium-dependent noradrenaline transporter (Homo sapiens) (UniProt P23975); assay: Inhibition of noradrenaline transporter (unknown origin) at 1 uM relative to control
Sodium-dependent noradrenaline transporter (Homo sapiens), sequence (P23975 whole entry): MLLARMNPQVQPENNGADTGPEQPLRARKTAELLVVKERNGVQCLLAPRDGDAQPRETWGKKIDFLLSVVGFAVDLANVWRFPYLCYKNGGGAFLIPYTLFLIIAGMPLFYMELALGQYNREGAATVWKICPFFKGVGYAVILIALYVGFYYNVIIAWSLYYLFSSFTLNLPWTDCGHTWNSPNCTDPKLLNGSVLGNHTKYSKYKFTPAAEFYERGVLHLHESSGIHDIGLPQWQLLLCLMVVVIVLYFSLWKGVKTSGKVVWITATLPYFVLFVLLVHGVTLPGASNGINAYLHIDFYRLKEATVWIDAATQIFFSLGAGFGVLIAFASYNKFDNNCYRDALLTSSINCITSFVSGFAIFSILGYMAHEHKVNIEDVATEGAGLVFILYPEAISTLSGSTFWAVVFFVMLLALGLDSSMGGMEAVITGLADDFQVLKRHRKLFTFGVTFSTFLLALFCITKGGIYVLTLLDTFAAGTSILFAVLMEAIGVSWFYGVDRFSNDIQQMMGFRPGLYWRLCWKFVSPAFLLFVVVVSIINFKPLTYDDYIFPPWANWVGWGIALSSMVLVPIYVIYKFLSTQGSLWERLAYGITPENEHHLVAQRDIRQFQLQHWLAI

[16] = Therapeutic index, ratio of LD50 for toxicity in ICR mouse to ED50 for antiallodynic activity against formalin-induced nociceptive behavior in ICR mouse; settings: read-out: Ratio LD50/ED50
Procedure, shortened: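 TI = LD50/ED50: LD50 from s.c. acute toxicity in mice, ED50 from phase II of formalin test (s.c. dosing 30 min before formalin, 12.5–100 mg/kg).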

[17] = system: Rattus norvegicus; assay: Antinociceptive activity in CCI-induced Sprague-Dawley rat model of neuropathic pain assessed as paw withdrawal latency at 50 mg/kg, sc after 15 days; type: functional, organism-based; settings: time 15.0 day
[18] = target: Mu-type opioid receptor (Cavia porcellus, UniProt P97266); assay: Displacement of [3H]DAMGO from mu opioid receptor in guinea pig brain membrane incubated for 2.5 hrs by scintillation counting method; type: cell membranes
Mu-type opioid receptor, sequence (P97266 whole entry): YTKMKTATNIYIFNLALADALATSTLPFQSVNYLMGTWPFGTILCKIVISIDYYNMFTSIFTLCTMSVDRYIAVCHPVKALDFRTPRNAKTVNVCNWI

[19] = system: Mus musculus; assay: Antiallodynic activity against formalin-induced nociceptive behavior in ICR mouse assessed as licking/biting time at 12.5 mg/kg, sc pre-treated for 30 mins followed by formalin-stimulation and measured up to 15 to 30 mins; type: functional; settings: time min <=45; procedure, shortened: as §1
[20] = system: Mus musculus; assay: Antiallodynic activity against formalin-induced nociceptive behavior in sc dosed ICR mouse assessed as licking/biting time pre-treated for 30 mins followed by formalin-stimulation and measured up to 15 to 30 mins; type: functional; settings: dose 12.5-100 mg/kg, time min <=45; procedure, shortened: as §1
[21] = system: Mus musculus; assay: Antiallodynic activity against formalin-induced nociceptive behavior in ICR mouse assessed as licking/biting time at 100 mg/kg, sc pre-treated for 30 mins followed by formalin-stimulation and measured up to 15 to 30 mins; type: functional; settings: time min <=45; procedure, shortened: as §1
[22] = system: Mus musculus; assay: Antiallodynic activity against formalin-induced nociceptive behavior in ICR mouse assessed as licking/biting time at 25 mg/kg, sc pre-treated for 30 mins followed by formalin-stimulation and measured up to 15 to 30 mins; type: functional; settings: time min <=45; procedure, shortened: as §1
[23] = system: Rattus norvegicus; assay: Antinociceptive activity in CCI-induced sc dosed Sprague-Dawley rat model of neuropathic pain assessed as paw withdrawal latency after 15 days; type: functional; settings: 360 h, time 15 day

Question: Which Ki [1] does the source give for `CCC(=O)N(CCN1CCC(Cc2ccccc2)CC1)c1cc(F)c(F)c(F)c1` here?
Answer: Its Ki is 573 nM.

Question: For `CCC(=O)N(CCN1CCC(Cc2ccc(F)cc2)CC1)c1ccc(C)cc1`, which Ki [1] is on record?
Answer: The Ki was 2.4 nM.

Question: Which Ki [1] does the source give for `CCC(=O)N(CCN1CCC(Cc2ccccc2)CC1)c1cccc(C(F)(F)F)n1` here?
Answer: Its Ki is 835 nM.

Question: For `CCC(=O)N(CCN1CCC(Cc2ccccc2)CC1)Cc1ccccc1`, which Ki [1] is on record?
Answer: Its Ki is 18.7 nM.

Question: For `CCC(=O)N(CCN1CCC(Cc2ccccc2)CC1)c1ccc(OC)cc1`, which Ki [1] is on record?
Answer: Its Ki is 1.5 nM.

Question: Which Time [2] does the source give for `CCC(=O)N(CCN1CCC(Cc2ccc(F)cc2)CC1)c1ccc(F)cc1` here?
Answer: The Time was 36 s.

Question: And the inhibition [3]?
Answer: Its inhibition is 9.75%.

Question: And the Ki [1]?
Answer: Its Ki is 1.3 nM.

Question: What about the Time [4] of the same compound?
Answer: Its Time is 110 s.

Question: What about the inhibition [5] of the same compound?
Answer: The inhibition was 39.9%.

Question: What about the inhibition [6] of the same compound?
Answer: Its inhibition is 31.8%.

Question: What about the inhibition [7] of the same compound?
Answer: The inhibition was 17.4%.

Question: What about the inhibition [8] of the same compound?
Answer: Its inhibition is 34.4%.

Question: And the LD50 at 24 h [9]?
Answer: The LD50 at 24 h was 416 mg/kg.

Question: And the inhibition [10]?
Answer: The inhibition was 19.9%.

Question: What about the inhibition [11] of the same compound?
Answer: The inhibition was 23%.

Question: What about the inhibition [12] of the same compound?
Answer: The inhibition was 20.5%.

Question: What about the inhibition [13] of the same compound?
Answer: The inhibition was 44.6%.

Question: And the inhibition [14]?
Answer: Its inhibition is 32.3%.

Question: What about the inhibition [15] of the same compound?
Answer: Its inhibition is 28.8%.

Question: What does the source list for `Cc1cc(OCCN2CCOCC2)nn1-c1ccc2ccccc2c1`?
Answer: selectivity ratio [16]: 12; Activity [2]: Active; Time [4]: 273 s; LD50 at 24 h [9]: 357 mg/kg; Activity [17]: Active

Question: With `C[C@H]1[C@H]2Cc3ccc(O)cc3[C@@]1(C)CCN2CCc1ccccc1` as the compound, how does the Ki [18] read?
Answer: The Ki was 55 nM.

Question: For `CCC(=O)N(CCN1CCC(Cc2ccccc2)CC1)c1ccccn1`, which Ki [1] is on record?
Answer: Its Ki is 402 nM.

Question: Which Ki [1] does the source give for `CCC(=O)N(CCN1CCC(c2ccccc2)CC1)c1ccc(OC)cc1` here?
Answer: Its Ki is 39 nM.

Question: For `CCC(=O)N(CCN1CCC(Cc2ccccc2)CC1)c1ncccc1F`, which Ki [1] is on record?
Answer: Its Ki is 506 nM.

Question: With `CCC(=O)N(CCN1CCC(CCCc2ccccc2)CC1)c1ccc(OC)cc1` as the compound, how does the Ki [1] read?
Answer: The Ki was 893 nM.

Question: For `CCC(=O)N(CCCCN1CCC(Cc2ccccc2)CC1)c1ccc(OC)cc1`, which Ki [1] is on record?
Answer: Its Ki is 18 nM.

Question: Which Time [2] does the source give for `CCC(=O)N(CCN1CCC(Cc2ccc(F)cc2)CC1)c1ccc(OC)cc1` here?
Answer: Its Time is 21 s.

Question: And the Time [19]?
Answer: The Time was 201 s.

Question: What about the inhibition [3] of the same compound?
Answer: Its inhibition is 34.6%.

Question: What about the Ki [1] of the same compound?
Answer: Its Ki is 1.86 nM.

Question: What about the Activity [20] of the same compound?
Answer: Its Activity is “Dose-dependent effect”.

Question: And the ED50 [20]?
Answer: Its ED50 is 15.1 mg/kg.

Question: And the Time [21]?
Answer: The Time was 41 s.

Question: And the Time [4]?
Answer: Its Time is 63 s.

Question: And the inhibition [5]?
Answer: Its inhibition is 24.7%.

Question: And the inhibition [6]?
Answer: Its inhibition is 29.1%.

Question: What about the inhibition [7] of the same compound?
Answer: The inhibition was 20.8%.

Question: And the inhibition [8]?
Answer: Its inhibition is 43.6%.

Question: And the LD50 at 24 h [9]?
Answer: The LD50 at 24 h was 397 mg/kg.

Question: What about the inhibition [10] of the same compound?
Answer: Its inhibition is 32.6%.

Question: And the inhibition [11]?
Answer: The inhibition was 45.2%.

Question: And the Time [22]?
Answer: The Time was 108 s.

Question: What about the ED50 [23] of the same compound?
Answer: The ED50 was 44.1 mg/kg.

Question: What about the inhibition [12] of the same compound?
Answer: The inhibition was 14.3%.

Question: What about the inhibition [13] of the same compound?
Answer: Its inhibition is 10.9%.

Question: And the inhibition [14]?
Answer: The inhibition was 45.9%.

Question: What about the inhibition [15] of the same compound?
Answer: Its inhibition is 18.5%.

Question: With `CCC(=O)N(CCCN1CCC(Cc2ccccc2)CC1)c1ccc(OC)cc1` as the compound, how does the Ki [1] read?
Answer: The Ki was 2.2 nM.

Question: For `CCC(=O)N(CCCCCN1CCC(Cc2ccccc2)CC1)c1ccc(OC)cc1`, which Ki [1] is on record?
Answer: Its Ki is 42 nM.

Question: Which Ki [1] does the source give for `CCC(=O)N(CCN1CCC(Cc2ccc(C)cc2)CC1)c1ccc(F)cc1` here?
Answer: The Ki was 47 nM.

Question: For `CCC(=O)N(CCN1CCC(Cc2ccc(C)cc2)CC1)c1ccc(OC)cc1`, which Ki [1] is on record?
Answer: Its Ki is 35 nM.

Question: With `C[C@@H]1[C@@H]2Cc3ccc(O)cc3[C@]1(C)CCN2CCc1ccccc1` as the compound, how does the Ki [18] read?
Answer: The Ki was 0.2 nM.

Question: Which Ki [1] does the source give for `CCC(=O)N(CCN1CCC(CCc2ccccc2)CC1)c1ccc(OC)cc1` here?
Answer: Its Ki is 372 nM.

Question: With `CCC(=O)N(CCN1CCC(Cc2ccccc2)CC1)C(C)c1ccccc1` (configuration not stated) as the compound, how does the Ki [1] read?
Answer: Its Ki is 17.4 nM.

Question: For `CCC(=O)N(CCN1CCC(Cc2ccc(C)cc2)CC1)c1ccc(C)cc1`, which Ki [1] is on record?
Answer: The Ki was 29 nM.

Question: With `CCC(=O)N(CCc1ccccc1)CCN1CCC(Cc2ccccc2)CC1` as the compound, how does the Ki [1] read?
Answer: Its Ki is 269 nM.

Question: For `CCC(=O)N(CCN1CCC(Cc2ccccc2)CC1)c1ccc(C)cc1`, which Ki [1] is on record?
Answer: The Ki was 1.6 nM.
